In ChEMBL document CHEMBL5107935, “Modulating β-arrestin 2 recruitment at the δ- and μ-opioid receptors using peptidomimetic ligands” (RSC Med Chem, 2021):

Columns and labels:
[1] = target: T1, Delta-type opioid receptor (Homo sapiens, UniProt P41143); assay: Displacement of [3H]DPDPE from human delta opioid receptor expressed in CHO cell membrane measured after 90 mins by liquid scintillation counting method; format: cell membranes
Summary of the method: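 Membranes (7 μg protein) were added and incubated 90 min at room temperature in 50 mM Tris HCl, 10 mM MgCl2, 1 mM EDTA, pH 7.4. Samples were filtered on GF-B, washed 4× with ice-cold 50 mM Tris HCl, and counted by scintillation. Points were run in duplicate.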

Mu-type opioid receptor [2] = target: T2, Mu-type opioid receptor (Homo sapiens, UniProt P35372); assay: Displacement of [3H]DAMGO from human mu opioid receptor expressed in CHO cell membrane incubated for 90 mins by liquid scintillation counting method; format: cell membranes
Homo sapiens = organism: Homo sapiens; assay: Selectivity ratio, ratio of Ki for displacement of [3H]DAMGO from human mu opioid receptor expressed in CHO cell membrane to Ki for displacement of [3H]DPDPE from human delta opioid receptor expressed in CHO cell membrane; format: cell membranes
[3] = target: Delta-type opioid receptor (Mus musculus, UniProt P32300); assay: Agonist activity at FLAG-tagged mouse delta opioid receptor expressed in human HEK293 cells assessed as inhibition of forskolin stimulated cAMP production preincubated for 20 mins followed by forskolin stimulation and measured after 15 mins by GloSensor assay; format: functional, cell-based
Summary of the method: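 HEK293 cells transiently transfected 1:3 with FLAG-mouse δOR or HA-mouse μOR plus pGloSensor22F-cAMP; used two days later at 20,000 cells/well. GloSensor reagent (2% final) applied 90 min at room temperature, then drug 20 min, then forskolin (30 μM final) 15 min, all at room temperature. Luminescence read; triplicates; pIC50 from nonlinear regression.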

[4] = target: T1, Delta-type opioid receptor; assay: Agonist activity at human delta opioid receptor expressed in CHO cells co-expressing beta-arrestin2 assessed as beta-arrestin2 recruitment measured after 90 mins by PathHunter assay; format: functional, cell-based
Summary of the method: (§1)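 PathHunter CHO cells expressing human δOR and β-arrestin 2 were plated at 2,500 cells/well one day before use. Drug was applied for 90 min at 37 °C/5% CO2, followed by PathHunter assay buffer for 60 min at room temperature. Luminescence was read. Points were run in duplicate, and pEC50 was obtained by nonlinear regression; values are means ± SEM.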

[5] = target: T1, Delta-type opioid receptor; assay: Agonist activity at human delta opioid receptor expressed in CHO cells co-expressing beta-arrestin2 assessed as beta-arrestin2 recruitment by measuring maximum efficacy measured after 90 mins by PathHunter assay; format: functional, cell-based; conditions: filed as agonist; summary of the method: as §1
Mu-type opioid receptor [6] = target: Mu-type opioid receptor (Mus musculus, UniProt P42866); assay: Agonist activity at FLAG-tagged mouse mu opioid receptor expressed in human HEK293 cells assessed as inhibition of forskolin stimulated cAMP production preincubated for 20 mins followed by forskolin stimulation and measured after 15 mins by GloSensor assay; format: functional, cell-based
Mu-type opioid receptor [7] = target: T2, Mu-type opioid receptor; assay: Agonist activity at human mu opioid receptor expressed in CHO cells co-expressing beta-arrestin2 assessed as beta-arrestin2 recruitment measured after 90 mins by PathHunter assay; format: functional, cell-based

T2 sequence (P35372 whole entry): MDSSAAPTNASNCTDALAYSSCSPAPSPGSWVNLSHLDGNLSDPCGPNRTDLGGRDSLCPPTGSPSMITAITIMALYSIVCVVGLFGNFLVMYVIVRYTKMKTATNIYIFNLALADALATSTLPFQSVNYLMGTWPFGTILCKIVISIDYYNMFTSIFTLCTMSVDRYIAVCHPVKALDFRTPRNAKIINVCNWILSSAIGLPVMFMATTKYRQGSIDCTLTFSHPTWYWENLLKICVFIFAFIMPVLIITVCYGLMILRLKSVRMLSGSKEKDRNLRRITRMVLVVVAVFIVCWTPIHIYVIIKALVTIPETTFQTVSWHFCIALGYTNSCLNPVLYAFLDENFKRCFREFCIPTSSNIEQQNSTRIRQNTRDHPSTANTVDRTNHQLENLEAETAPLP
T1 sequence (P41143 whole entry): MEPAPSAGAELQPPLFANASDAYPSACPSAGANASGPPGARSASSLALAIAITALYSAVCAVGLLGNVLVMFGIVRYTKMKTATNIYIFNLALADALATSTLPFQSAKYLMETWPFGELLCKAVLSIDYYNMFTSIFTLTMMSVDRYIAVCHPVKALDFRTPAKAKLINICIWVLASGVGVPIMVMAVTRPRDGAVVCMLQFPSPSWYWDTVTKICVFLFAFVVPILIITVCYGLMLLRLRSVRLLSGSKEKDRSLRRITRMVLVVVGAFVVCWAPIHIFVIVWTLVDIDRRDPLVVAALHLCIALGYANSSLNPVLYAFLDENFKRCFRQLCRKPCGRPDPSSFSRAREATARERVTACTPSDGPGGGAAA
Chain of Delta-type opioid receptor (Mus musculus, UniProt P32300) (P32300 whole entry): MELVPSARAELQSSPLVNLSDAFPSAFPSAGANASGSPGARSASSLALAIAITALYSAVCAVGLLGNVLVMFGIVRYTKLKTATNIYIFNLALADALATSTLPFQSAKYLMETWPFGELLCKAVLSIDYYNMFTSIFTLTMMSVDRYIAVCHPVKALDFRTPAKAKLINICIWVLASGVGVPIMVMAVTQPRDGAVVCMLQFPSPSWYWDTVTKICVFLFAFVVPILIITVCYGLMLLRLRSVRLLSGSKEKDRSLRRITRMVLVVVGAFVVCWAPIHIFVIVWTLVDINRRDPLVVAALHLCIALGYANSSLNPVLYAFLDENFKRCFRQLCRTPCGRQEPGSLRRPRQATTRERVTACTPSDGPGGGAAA
Chain of Mu-type opioid receptor (Mus musculus, UniProt P42866) (P42866 whole entry): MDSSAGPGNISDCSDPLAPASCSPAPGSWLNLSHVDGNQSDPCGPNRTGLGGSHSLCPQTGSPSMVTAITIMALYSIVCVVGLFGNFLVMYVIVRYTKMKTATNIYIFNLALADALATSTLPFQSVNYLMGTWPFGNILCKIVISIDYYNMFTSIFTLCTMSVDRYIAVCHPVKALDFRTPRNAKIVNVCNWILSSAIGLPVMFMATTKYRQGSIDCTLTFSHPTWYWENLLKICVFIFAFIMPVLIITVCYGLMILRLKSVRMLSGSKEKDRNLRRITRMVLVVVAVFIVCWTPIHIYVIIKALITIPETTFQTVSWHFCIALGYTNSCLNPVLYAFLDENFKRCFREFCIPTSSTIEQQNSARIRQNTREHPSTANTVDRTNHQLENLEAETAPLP

| Structure (SMILES) | Ki [1] | Ki (Mu-type opioid receptor [2]) | Ratio Ki (Homo sapiens) | IC50 [3] | EC50 [4] | Emax [5] | IC50 (Mu-type opioid receptor [6]) | EC50 (Mu-type opioid receptor [7]) |
| --- | --- | --- | --- | --- | --- | --- | --- | --- |
| CC(C)C[C@H](NC(=O)[C@H](Cc1ccccc1)NC(=O)CNC(=O)C/C=C(\F)[C@@H](N)Cc1ccc(O)cc1)C(=O)N(C)C | 255 nM | 85.4 nM | 0.3 | 425 nM | 3820 nM | 63% | 1000 nM | 17600 nM |
| CC(C)C[C@H](NC(=O)[C@H](Cc1ccccc1)NC(=O)CNC(=O)C/C=C(\F)[C@@H](N)Cc1ccc(O)cc1)C(=O)O |  |  |  | 33.7 nM |  | 102% | 363 nM |  |
| CCNC(=O)[C@H](CC(C)C)NC(=O)[C@H](Cc1ccccc1)NC(=O)CNC(=O)C/C=C(\F)[C@@H](N)Cc1ccc(O)cc1 | 54.7 nM | 20 nM | 0.4 | 66.2 nM | 695 nM | 70% | 178 nM | 2260 nM |
| CNC(=O)[C@H](CC(C)C)NC(=O)[C@H](Cc1ccccc1)NC(=O)CNC(=O)C/C=C(\F)[C@@H](N)Cc1ccc(O)cc1 | 55.9 nM | 9.92 nM | 0.2 | 50.2 nM | 667 nM | 90% | 42.7 nM | 7210 nM |
| CC(C)C[C@H](NC(=O)[C@H](Cc1ccccc1)NC(=O)CNC(=O)C/C=C(\F)[C@@H](N)Cc1ccc(O)cc1)C(N)=O | 94.4 nM | 7.07 nM | 0.1 | 46.6 nM | 959 nM | 84% | 186 nM | 2640 nM |
| CC(C)C[C@H](NC(=O)[C@H](Cc1ccccc1)NC(=O)CNC(=O)C/C=C(\F)[C@@H](N)Cc1ccc(O)cc1)C(=O)NC1CC1 | 104 nM | 26.1 nM | 0.3 | 152 nM | 693 nM | 69% | 126 nM | 4260 nM |
